Here are results for one compound from ChEMBL document CHEMBL5370586 (J Nat Prod, 2023).

Assay [1] concerns PC-3. The experiment in a line: Antiproliferative activity against human PC-3 cells assessed as reduction in cell count at IC50 concentration incubated for 48 hrs by flow cytometry analysis. In kind it is functional, cell-based. The method, boiled down:
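Six-well seeding at 4 × 10^4 (DU145) or 3 × 10^4 (PC-3) cells per well; CBD for 48 h. Supernatant and trypsinised adherent cells pooled and resuspended in ice-cold PBS. Cells counted by flow cytometry with forward/side scatter gating; at least three independent experiments.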
For orientation: In flow cytometry, cells or beads pass a laser one at a time.

For assay [2], the system named is DU-145. The experiment in a line: Induction of apoptosis in human DU-145 cells assessed as late apoptotic cells at 1 to 10 uM incubated for 72 hrs by YO-PRO and propidium iodide staining based high content imaging fluorescence microscopic analysis. Format: functional, cell-based. As to conditions: dose 1-10 µM. Summed up: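 DU145 or PC-3 cells seeded at 2 × 10^3 per well and given CBD at 1, 5 or 10 μM with serum for 72 h; staurosporine as positive control. Stained 30 min with Hoechst 33342 (1:5000), YO-PRO-1 (1:1000) and PI (1:1000). High-content imaging with a 63× water objective. Hoechst gave confluency, nucleus area and circularity; YO-PRO/PI gave healthy, early and late apoptotic fractions.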

Assay [3] concerns DU-145. The experiment in a line: Antiproliferative activity against human DU-145 cells assessed as reduction in cell viability incubated for 72 hrs in presence of SR141716 by MTT assay. Format: functional, cell-based. The method, boiled down:
(§1)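 DU145 or PC-3 cells pretreated 1 h with SR141716 (CB1 antagonist), SR144528 (CB2 antagonist), capsazepine (TRPV1 antagonist) or LPI (GPR55 agonist), then given CBD for 72 h. MTT read-out as % of vehicle. Compared with CBD alone by t-test; at least three independent experiments.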
For orientation: Tetrazolium assays rely on reduction of a dye to a coloured formazan, in cell work by metabolically active cells.

The test system of assay [4] is DU-145. The experiment in a line: Antiproliferative activity against human DU-145 cells assessed as reduction in cell viability incubated for 72 hrs in presence of SR144528 by MTT assay. Format: functional, cell-based. Summed up:
as §1

Assay [5] concerns DU-145. The experiment in a line: Antiproliferative activity against human DU-145 cells assessed as reduction in cell viability incubated for 72 hrs in presence of capsazepine by MTT assay. In kind it is functional, cell-based. The method, boiled down:
as §1

Assay [6] concerns PC-3. The experiment in a line: Antiproliferative activity against human PC-3 cells assessed as reduction in cell viability incubated for 72 hrs in presence of capsazepine by MTT assay. In kind it is functional, cell-based. The method, boiled down: as §1
Assay [7] concerns PC-3. The experiment in a line: Induction of cell cycle arrest in human PC-3 cells assessed as arrest in G1/S phase by measuring reduction in cyclin D3 protein expression at IC50 concentration incubated for 48 hrs by Western blotting analysis relative to control. In kind it is functional, cell-based. Summed up:
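DU145 or PC-3 cells seeded at 5 × 10^4 per well and given CBD for 48 h. Lysed in ice-cold RIPA with protease/phosphatase inhibitor; 40 μg protein per lane, SDS-PAGE, PVDF transfer, milk block. Primary antibodies overnight at 4 °C, then HRP secondary 1 h at room temperature, chemiluminescence. Densitometry normalised to loading control, then to vehicle; at least three experiments.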
For orientation: In western blotting, separated proteins are transferred to a membrane and probed.

For assay [8], the target named is Serine/threonine-protein kinase AKT (Homo sapiens) (UniProt P31751+Q9Y243+P31749). The experiment in a line: Inhibition of AKT phosphorylation in human DU-145 cells at IC50 concentration incubated for 48 hrs by Western blot analysis relative to control. In kind it is cell-based. Summed up: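 Cells seeded at 5 × 10^4 per well and treated 48 h with an IC50 dose of CBD in DU145 or PC-3. Lysed in ice-cold RIPA with protease/phosphatase inhibitor. 40 μg protein per lane on SDS-PAGE, then PVDF. Probed overnight at 4 °C for phospho-AKT and total AKT, HRP detection. Densitometry normalised to loading control, then to vehicle. Mean ± SD, ≥3 experiments, t-test.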
Sequence of Serine/threonine-protein kinase AKT (Homo sapiens) (P31749 whole entry, looked up): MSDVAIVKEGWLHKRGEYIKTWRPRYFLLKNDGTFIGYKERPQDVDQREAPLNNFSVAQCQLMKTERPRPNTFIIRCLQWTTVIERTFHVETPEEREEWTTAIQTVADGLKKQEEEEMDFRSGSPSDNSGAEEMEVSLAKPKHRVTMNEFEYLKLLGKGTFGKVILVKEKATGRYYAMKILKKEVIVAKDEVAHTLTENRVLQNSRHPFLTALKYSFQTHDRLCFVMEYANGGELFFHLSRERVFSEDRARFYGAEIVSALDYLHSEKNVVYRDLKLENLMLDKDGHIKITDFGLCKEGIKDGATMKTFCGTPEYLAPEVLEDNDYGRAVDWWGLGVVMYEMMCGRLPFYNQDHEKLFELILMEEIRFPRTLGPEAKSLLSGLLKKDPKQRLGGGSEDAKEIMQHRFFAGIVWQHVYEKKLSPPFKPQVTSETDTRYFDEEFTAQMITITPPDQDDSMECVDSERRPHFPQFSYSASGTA
Sequence of Serine/threonine-protein kinase AKT (Homo sapiens) (P31751 whole entry, looked up): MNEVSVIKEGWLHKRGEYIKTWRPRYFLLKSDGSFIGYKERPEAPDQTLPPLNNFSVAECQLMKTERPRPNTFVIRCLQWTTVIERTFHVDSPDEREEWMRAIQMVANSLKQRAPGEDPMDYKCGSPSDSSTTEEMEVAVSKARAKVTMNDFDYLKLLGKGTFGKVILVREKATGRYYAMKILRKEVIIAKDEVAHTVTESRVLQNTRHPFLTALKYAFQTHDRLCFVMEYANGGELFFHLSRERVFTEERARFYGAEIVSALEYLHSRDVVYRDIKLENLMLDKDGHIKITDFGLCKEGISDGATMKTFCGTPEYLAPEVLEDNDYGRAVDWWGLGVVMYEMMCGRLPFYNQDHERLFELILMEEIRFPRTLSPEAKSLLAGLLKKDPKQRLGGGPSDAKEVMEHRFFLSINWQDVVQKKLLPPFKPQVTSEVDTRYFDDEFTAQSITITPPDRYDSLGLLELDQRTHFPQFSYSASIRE
Sequence of Serine/threonine-protein kinase AKT (Homo sapiens) (Q9Y243 whole entry, looked up): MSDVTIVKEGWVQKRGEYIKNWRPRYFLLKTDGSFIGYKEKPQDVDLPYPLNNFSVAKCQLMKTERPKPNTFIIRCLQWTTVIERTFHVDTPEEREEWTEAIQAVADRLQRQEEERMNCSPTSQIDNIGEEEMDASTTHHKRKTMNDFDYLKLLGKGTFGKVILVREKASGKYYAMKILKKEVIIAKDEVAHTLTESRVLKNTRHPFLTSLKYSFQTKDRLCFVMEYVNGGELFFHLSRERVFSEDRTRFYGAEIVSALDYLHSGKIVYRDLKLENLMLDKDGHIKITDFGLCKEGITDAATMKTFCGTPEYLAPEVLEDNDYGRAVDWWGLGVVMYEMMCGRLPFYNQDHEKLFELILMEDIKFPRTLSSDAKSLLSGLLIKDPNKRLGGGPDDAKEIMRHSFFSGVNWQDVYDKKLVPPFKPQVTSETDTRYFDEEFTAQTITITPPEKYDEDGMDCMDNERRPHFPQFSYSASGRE

Assay [9] deals with PC-3. The experiment in a line: Anti-invasive activity against human PC-3 cells assessed as reduction in MMP-1 protein secretion incubated for 48 hrs by ELISA analysis. In kind it is functional, cell-based.

What is called inhibition is the relative decrease from the control value, in per cent. Read a high inhibition as a strong effect.

Activity calls are given as the source filed them. The rule behind the calls is not given here.

Consider `C=C(C)[C@@H]1CCC(C)=C[C@H]1c1c(O)cc(CCCCC)cc1O` [CANNABIDIOL], for which the outcome in the assay on PC-3 [1], with DU-145 [3], in the assay on DU-145 [4], with DU-145 [5], in the assay on PC-3 [6] and in the assay on PC-3 [7] was Active. Besides, the result in the assay with DU-145 [2] and in the assay with PC-3 [9] was inactive. In assay [8], the inhibition came out at 40%.
